Measurements reported in ChEMBL document CHEMBL4619720, “Synthesis and biological evaluation of new antioxidant and antiproliferative chalcogenobiotin derivatives for bladder carcinoma treatment” (Bioorg Med Chem, 2020).
The source made the active and inactive calls. The rule behind the calls is not given here.

Columns and labels:
[1] = Cytotoxicity against CHOK1 cells assessed as inhibition of cell growth at 12.5 uM after 24 hrs by MTT assay relative to control; type: cell-based, Cricetulus griseus; conditions: chinese hamster, CHO-K1 cells
Outline: (§1)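 CHO-K1 cells exposed to 0.4–50 µM for 24 and 48 h, then MTT reduction assay. Growth inhibition relative to control; IC50 by nonlinear regression; three independent experiments.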

[2] = Antioxidant activity assessed as half life of DPPH radical scavenging activity at 500 uM for 180 mins measured every 30 mins relative to control; type: functional
Outline: (§2)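 Test compounds mixed with 0.3 mM DPPH in ethanol; single-point screen at 1 mM, time course at final 500 µM. Absorbance at 518 nm read every 30 min over 180 min. Positive controls were BHT (final 500 µM) and diphenyl diselenide (final 2 mM); t1/2 is the time to scavenge 50% of DPPH. DMSO vehicle; three independent experiments.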

CHO-K1 [3] = assay: Cytotoxicity against CHOK1 cells assessed as inhibition of cell growth at 0.4 uM to 50 uM after 24 hrs by MTT assay; type: cell-based, Cricetulus griseus; conditions: chinese hamster, cho-k1, 24 h; outline: as §1
CHO-K1 [4] = assay: Cytotoxicity against CHOK1 cells assessed as inhibition of cell growth at 0.4 uM to 50 uM after 48 hrs by MTT assay; type: cell-based, Cricetulus griseus; conditions: chinese hamster, cho-k1, 48 h; outline: as §1
5637 [5] = assay: Antiproliferative activity against human 5637 cells assessed as inhibition of cell growth at 0.4 uM to 50 uM after 24 hrs by MTT assay; type: functional, cell-based
Outline: (§3)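 Human bladder carcinoma 5637 cells, grown in DMEM with 10% FBS at 37 °C under 5% CO2, were seeded at 2 × 10^4 cells/well and cultured 24 h. Medium was then replaced with compound in DMEM/FBS, DMSO ≤0.5%, for 24 or 48 h. MTT was added for 3 h, formazan dissolved in DMSO, and OD read at 492 nm. Inhibition % = [1 − Abs treated/Abs control] × 100; three independent experiments.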

5637 [6] = assay: Antiproliferative activity against human 5637 cells assessed as inhibition of cell growth at 0.4 uM to 50 uM after 48 hrs by MTT assay; type: functional, cell-based; outline: as §3
[7] = Antioxidant activity assessed as DPPH radical scavenging activity at 1 mM for 180 mins measured every 30 mins relative to control; type: functional; outline: as §2
5637 [8] = assay: Cell cycle arrest in human 5637 cells assessed as accumulation at G2/M phase at 12.5 uM after 24 hrs by propidium-iodide staining based flow cytometry; type: functional
Outline: (§4)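 5637 cells treated 24 h at 12.5 µM alongside untreated controls. DNA content measured by propidium iodide staining and flow cytometry. Triplicate treatments; analysis by two-way ANOVA with t-tests, p < 0.05.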

[9] = Antioxidant activity assessed as inhibition of Fe(II)-induced lipid peroxidation after 30 mins by TBARS assay; type: functional
Outline: (§5)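 Lipid peroxidation system: phosphatidylcholine 0.4 mg, FeSO4 55 µM, Tris-HCl pH 7.4 and compound (final 0–200 µM), 30 min at 37 °C. Then acetic acid buffer pH 3.4 plus 0.22% thiobarbituric acid, 1 h at 100 °C, n-butanol extraction of pink chromogen. IC50 from concentration curves; α-tocopherol and diphenyl diselenide as references; three independent experiments.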

[10] = Antioxidant activity assessed as half life of GPx-like activity to decompose hydrogen peroxide at 55 uM measured for 20 mins by spectrophotometer method
[11] = Cytotoxicity against human leukocytes assessed as reduction in cell viability at 100 uM after 3 hrs by Trypan blue exclusion assay
Outline: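 Leukocytes isolated from heparinized venous blood of healthy donors, 2 × 10^6/mL. Incubated 3 h in Hank's buffer with 10% human plasma containing DMSO (0.5%), compounds (100 µM) or t-butyl hydroperoxide (1 mM) as positive control. Three independent experiments.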

5637 [12] = assay: cells; conditions: Homo sapiens, 5637, 48 h
5637 [13] = assay: cells; conditions: Homo sapiens, 5637, 24 h
5637 [14] = assay: Antiproliferative activity against human 5637 cells assessed as inhibition of cell growth at 0.4 uM to 50 uM by MTT assay; type: functional, cell-based; conditions: TDE = time-dependent effect
Outline: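 5637 bladder carcinoma cells in DMEM/10% FBS at 37 °C, 5% CO2, log phase, seeded 2 × 10^4 per well for 24 h. Compound exposure 0.4–50 µM for 24 or 48 h, DMSO ≤0.5%. MTT (5 mg/mL in PBS) 3 h at 37 °C, formazan dissolved in DMSO, read at 492 nm. Inhibition % = [1 − Abs treated/Abs control] × 100; IC50 by nonlinear regression; three independent experiments.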

[15] = Antioxidant activity assessed as inhibition of Fe(II)-induced lipid peroxidation at 200 uM after 30 mins by TBARS assay; type: functional; outline: as §5
[16] = Antioxidant activity assessed as GPx-like activity to decompose hydrogen peroxide at 450 uM measured for 20 mins by spectrophotometer method; type: functional
Outline: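 GPx-mimic assay with thiophenol replacing glutathione. Ethanol, thiophenol 2.5 mM and compound (final 0–450 µM; t1/2 also taken at 55 µM) or DMSO blank, started with H2O2 2.3 mM. […] followed at 305 nm for 20 min. Ebselen and diphenyl diselenide at 55 µM as references; three independent experiments.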

[17] = Cytotoxicity against human leukocytes assessed as reduction in cell viability at 1 mM after 3 hrs by Trypan blue exclusion assay; conditions: 1000 µM
[18] = Toxicity in Swiss mouse assessed as effect on alanine aminotransferase level at 100 umol/kg, sc administration and measured for 7 days; type: organism-based; conditions: in vivo, 168 h
Outline: (§6)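 Adult male Swiss mice (25–30 g), n = 4 per group, given a single subcutaneous dose of 100 µmol/kg or DMSO 1 mL/kg. Monitored by closed-circuit TV for 168 h, with body weight, food and water intake recorded daily. Killed by decapitation at day 7; blood urea, creatinine, AST, ALT and alkaline phosphatase measured.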

CHO-K1 [19] = assay: Cytotoxicity against CHOK1 cells assessed as inhibition of cell growth after 48 hrs by MTT assay relative to control; type: cell-based; conditions: Cricetulus griseus, CHO-K1, 48 h; outline: as §1
CHO-K1 [20] = assay: Cytotoxicity against CHOK1 cells assessed as inhibition of cell growth after 24 hrs by MTT assay relative to control; type: cell-based; conditions: Cricetulus griseus, CHO-K1, 24 h; outline: as §1
[21] = Toxicity in Swiss mouse assessed as effect on alkaline phosphatase activity at 100 umol/kg, sc administration and measured for 7 days; type: organism-based; conditions: in vivo, 168 h; outline: as §6
[22] = Toxicity in Swiss mouse assessed as creatinine level in plasma at 100 umol/kg, sc administration and measured for 7 days; type: organism-based; conditions: in vivo, 168 h; outline: as §6
[23] = Toxicity in Swiss mouse assessed as survival rate at 100 umol/kg, sc administration and measured for 7 days; type: organism-based; conditions: in vivo, 168 h; outline: as §6
[24] = Toxicity in Swiss mouse assessed as increase in aspartate aminotransferase level in plasma at 100 umol/kg, sc administration and measured for 7 days; type: organism-based; conditions: in vivo, 168 h; outline: as §6
5637 [25] = assay: Cell cycle arrest in human 5637 cells assessed as accumulation at S-phase at 12.5 uM after 24 hrs by propidium-iodide staining based flow cytometry; type: functional; outline: as §4
[26] = Toxicity in Swiss mouse assessed as urea level in plasma at 100 umol/kg, sc administration and measured for 7 days; type: organism-based; conditions: in vivo, 168 h; outline: as §6

With `CCCCCCC[Te]c1ccccc1` the inhibition at 24 h, 12.5 µM [1] was 50%.

With `Cc1cc(C(C)(C)C)c(O)c(C(C)(C)C)c1` the T1/2 [2] was 20.7 min.

In the case of `O=C(O)CCCC[C@@H]1SC[C@@H]2NC(=O)N[C@@H]21` [BIOTIN], the Activity (CHO-K1 [3]) is reported as “Non-Toxic”, the Activity (CHO-K1 [4]) is reported as “Non-Toxic” and the inhibition 5637 [5] is reported as “inactive”. For the same compound, the inhibition 5637 [6] was “inactive”.

In the case of `O=C1N[C@H]2[C@H](CS[C@H]2CCCCC(=O)OCCCCC[Te]c2ccccc2)N1`, the Activity [7] is reported as 50%, the Activity 5637 [8] is reported as “Active” and the IC50 [9] is reported as 1.33 µM. The T1/2 [10] was 38.9 min, the Activity [11] was “Non-Toxic” and the IC50 5637 [12] was 6.71 µM. The IC50 5637 [13] was 7.63 µM, the inhibition 5637 [14] was “Tde” and the inhibition [15] was “Active”. For the same compound, the T1/2 [2] was 23 min and the Activity [16] was “Active”.

In the case of `O=C1N[C@H]2[C@H](CS[C@H]2CCCCC(=O)OCCCC[Se]c2ccccc2)N1`, the inhibition 5637 [5] is reported as “inactive” and the inhibition 5637 [6] is reported as “inactive”.

With `CC(C)(C)OO` [TERT-BUTYL HYDROPEROXIDE] the Activity [17] was “Toxic”.

For `Cc1c(C)c2c(c(C)c1O)CC[C@@](C)(CCC[C@H](C)CCC[C@H](C)CCCC(C)C)O2` [ALPHA-TOCOPHEROL], the IC50 [9] was 60.3 µM and the inhibition [15] was “Active”.

With `COc1ccc([Se]CCCCOC(=O)CCCC[C@@H]2SC[C@@H]3NC(=O)N[C@@H]32)cc1` the inhibition 5637 [5] was “inactive” and the inhibition 5637 [6] was “inactive”.

For `O=c1c2ccccc2[se]n1-c1ccccc1`, the T1/2 [10] was 56 min.

In the case of `Cc1ccc([Se]CCCCOC(=O)CCCC[C@@H]2SC[C@@H]3NC(=O)N[C@@H]32)cc1`, the inhibition 5637 [5] is reported as “inactive” and the inhibition 5637 [6] is reported as “inactive”.

For `O=C1N[C@H]2[C@H](CS[C@H]2CCCCC(=O)OCCCC[Te]c2ccccc2)N1`, the Activity [7] was 50%, the Activity [18] was “Non-Toxic” and the IC50 (CHO-K1 [19]) was 34.2 µM. For the same compound, the IC50 (CHO-K1 [20]) was 70 µM, the IC50 [9] was 5 µM and the T1/2 [10] was 15.8 min. The Activity [21] was “Non-Toxic”, the Activity [11] was “Non-Toxic” and the Activity [22] was “Non-Toxic”. For the same compound, the IC50 5637 [12] was 4.73 µM, the IC50 5637 [13] was 5.8 µM and the Activity [23] was “Non-Toxic”. The inhibition 5637 [14] was “Tde”, the inhibition [15] was “Active” and the Activity [24] was “Toxic”. The T1/2 [2] was 18 min, the Activity 5637 [25] was “Active” and the Activity [16] was “Active”. The Activity [26] was “Non-Toxic”.

In the case of `c1ccc([Se][Se]c2ccccc2)cc1`, the IC50 [9] is reported as 248 µM, the T1/2 [10] is reported as 120 min and the inhibition [15] is reported as “Active”. For the same compound, the T1/2 [2] was greater than 180 min and the Activity [16] was “Active”.

With `O=C1N[C@H]2[C@H](CS[C@H]2CCCCC(=O)OCCCC[Se]c2ccc(Cl)cc2)N1` the inhibition 5637 [5] was “inactive” and the inhibition 5637 [6] was “inactive”.
